HNF4A DNA FP: change in binding of human HNF4 alpha to DNA. P41235. HNF4a-FITC DNA binding, fluorescence polarization, 1 h. activity change, % at 10 µM. 360,000 compounds, 0.3% hits. AID 1224865; in the data active means activity change above about 30%, passing the limit was not always enough
TPT1 inhibitor: inhibitors of Candida albicans tRNA 2'-phosphotransferase TPT1. recombinant caTPT1, FP RNA substrate dephosphorylation. inhibition, % at 5 µM. 300,000 compounds, 0.81% hits. AID 1962;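 active means inhibition above the mean of all tested compounds plus 3 SD, set per screening campaign, cut at about 24% in these data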
Rpn11 block: Rpn11 (human) deubiquitinase inhibition; O00487; human 26S proteasome, Ub4-pepOG fluorescence polarization; 20S core pre-blocked with epoxomicin; calls only at 20 µM; 360,000 compounds, 0.59% hits;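 active means inhibition at 20 µM, scaled to each plate's controls, above about 33%, limit read from the data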
CRFR2-BP antag: antagonists of CRF-binding protein/CRF-R2 receptor complex. HEK293 CRF-R2/CRF-BP, CRF-induced calcium fluorescence. inhibition, % at 11.8 µM. 350,000 compounds, 0.59% hits;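 active means inhibition of the ligand-induced calcium signal above about 50% at the single tested concentration, limit read from the data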
CSN inh: CSN deneddylation inhibition; Purified CSN, SCF-Nedd8-OG deneddylation, fluorescence polarization; inhibition, % at 12.5 µM; 360,000 compounds, 0.38% hits; AID 651999;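 active means pattern-corrected inhibition above about 35%, with an unprinted fluorescence ratio check between 0.5 and 1.5, limit read from the data, passing the limit was not always enough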
Target sequence (Q92905 whole entry, looked up, one chain of several): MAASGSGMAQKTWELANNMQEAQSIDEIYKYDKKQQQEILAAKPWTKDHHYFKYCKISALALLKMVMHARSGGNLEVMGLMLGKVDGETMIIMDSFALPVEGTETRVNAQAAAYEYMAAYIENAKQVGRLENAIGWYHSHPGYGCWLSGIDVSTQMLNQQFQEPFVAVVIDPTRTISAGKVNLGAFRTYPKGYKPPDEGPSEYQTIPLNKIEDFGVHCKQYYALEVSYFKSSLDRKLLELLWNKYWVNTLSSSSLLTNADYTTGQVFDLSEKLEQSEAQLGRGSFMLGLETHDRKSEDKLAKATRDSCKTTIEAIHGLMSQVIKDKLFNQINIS
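Detection – fluorescence polarization · System – HEK293T-derived human Csn5 enzyme · Controls – substrate-only high control, full reaction low control · Timing – 90 min, room temperature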
CRFBP-R2 agonist: agonists of human CRF-binding protein/CRF-R2 receptor complex | HEK293 CRF-R2/CRF-BP, calcium dye fluorescence (FLIPR); percent of saturating CRF peptide response | activation, % at 13.2 µM | 350,000 compounds, 0.46% hits | AID 588473;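 active means activation of at least 50%, plus an integration ratio under a set limit after plate pattern correction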
HNF4a DNA conf: change in binding of human HNF4 alpha to DNA, retest; 210 compounds, 99% hits; AID 1224897; activity change, % at 12.5 µM; shares compounds with HNF4A DNA FP; HNF4A-FITC DNA binding, fluorescence polarization, 1 h; call rule not given here
Hits are given with their value; n = inactive; x = not tested or not shown. Shown are actives, neighbours in structure and some others; about 2.3% of the full set was active somewhere.

SMILES	HNF4A DNA FP	TPT1 inhibitor	Rpn11 block	CRFR2-BP antag	CSN inh	CRFBP-R2 agonist	HNF4a DNA conf
CCCCc1ccc(NC(=O)CC(C)(C)C)cc1	n	n	n	n	n	n	x
Cc1ccc(NC(=O)c2ccc(NCC3CCCO3)c([N+](=O)[O-])c2)cc1Cl (stereo unspecified)	36.9	n	x	n	40.8	n	53.7
S=c1[nH]nc2ccc3ccccc3n12	n	x	n	x	n	x	x
CN1CCc2c(sc3c2C(=O)NC(c2ccco2)N3)C1 (stereo unspecified)	n	n	n	n	n	n	x
CC(=O)Nc1ccc(SCC(=O)c2c(N)n(Cc3ccccc3)c(=O)n(C)c2=O)cc1	n	n	n	n	n	n	x
CC(C)[C@H](NC(=O)OC(C)(C)C)c1cc(C(=O)N[C@@H](C)c2ccccc2)c(N)s1	41	x	x	x	n	x	37
COc1cc(/C=C(\C#N)c2nc3ccccc3[nH]2)ccc1OC(=O)c1ccco1	38.5	n	n	n	n	n	52.1
COC(=O)N/N=C/c1ccc(-c2cccc(Cl)c2)o1	n	n	n	n	n	n	x
Cc1cc(C)n(-c2ccc(Cl)c(C(=O)OCC(=O)N3CCCCC3C)n2)n1 (stereo unspecified)	n	n	n	n	n	n	x
O=C(/C=C/c1ccc(OCCCF)cc1)Nc1ccnc(-c2cccnc2)n1	36.2	n	n	n	n	n	52.1
N=c1n(CC(=O)c2ccc([N+](=O)[O-])cc2)c2ccccc2n1Cc1ccccc1	67.6	n	x	n	n	n	106.9
Cc1nnc(SCc2nnc(-c3ccccc3Br)o2)n1-c1ccccc1	n	n	n	n	n	n	x
Cc1nn(-c2ccccc2)c(Cl)c1/C=C1\SC(=S)N(CCCCCC(=O)O)C1=O	n	n	n	n	n	n	x
COc1ccc(N2C(=O)c3ccccc3NC2c2ccc(OC)c(CSc3ccccn3)c2)cc1 (stereo unspecified)	n	n	n	n	n	n	x
Cc1cc(/C=C2/NC(=S)NC2=O)c(C)n1-c1cccnc1	49.4	n	x	n	n	n	97.7
CCOc1ccccc1NC(=O)Cn1nnc(C(=O)NCc2ccc3c(c2)OCO3)c1N	n	n	n	n	n	n	x
Cc1cc(C)c(NC(=O)CSCc2nc3sc(C)c(C)c3c(=O)[nH]2)c(Cl)c1	43.5	x	x	n	n	n	73.5
O=C(NC1CCCC1)c1cccc2c1C(=O)c1ccc(N3CCCCC3)cc1S2(=O)=O	52.1	x	x	n	n	n	53.9
OC(COc1ccc(C2C=CCC2)cc1)CN1CCCCC1 (stereo unspecified)	41.7	n	n	n	n	n	39.2
CCC(C)Sc1cc(-c2nc3ccccn3c2NC2CCCCC2)ccc1OC (stereo unspecified)	n	n	n	n	n	n	x
COc1ccc(C=NNc2ccc([N+](=O)[O-])cn2)cc1	72.5	x	x	n	n	n	79.4
O=C(c1ccc([N+](=O)[O-])s1)N1CCc2ccccc21	66.7	n	x	n	n	n	52.9
O=C(Nc1cnc2sccn2c1=O)c1ccc(Cl)cc1Cl	n	n	n	n	n	n	x
Cc1cc(C)n2c(NCc3ccccc3)c(-c3cc4ccccc4o3)nc2n1	61.1	x	x	x	n	x	64.6
CCC(CC)Nc1ccc(C(CC(N)=O)NC(=O)Cc2ccc(Br)cc2)cc1[N+](=O)[O-] (stereo unspecified)	52.0	n	n	n	n	n	36.8
SMILES	HNF4A DNA FP	TPT1 inhibitor	Rpn11 block	CRFR2-BP antag	CSN inh	CRFBP-R2 agonist	HNF4a DNA conf
CCS(=O)(=O)Nc1cccc(C2=NN(S(=O)(=O)CC)C(c3ccccc3)C2)c1 (stereo unspecified)	55.4	n	n	n	n	n	78.6
COc1cccc(C(=O)Nc2cccc(-c3nnc(-c4ccco4)o3)c2)c1	n	n	n	n	n	n	x
CC(=O)Nc1cc2c(cc1[N+](=O)[O-])-c1ccc(F)cc1C2	32.5	x	n	n	n	n	39.2
COCCCNC(=O)CC(=O)N/N=C\c1ccc(SC)cc1	n	n	n	n	n	n	x
O=C(COC(=O)c1cccc(Cl)c1)Nc1cc(S(=O)(=O)N2CCOCC2)ccc1N1CCOCC1	n	x	n	n	n	n	x
Cc1ccc(NC(=O)c2ccc(NCc3ccco3)c([N+](=O)[O-])c2)cc1Cl	47.3	n	x	n	n	n	93.2
NS(=O)(=O)c1ccc(CCNC(=O)Cn2c(=O)c3cccn3c3cccnc32)cc1	n	n	n	n	n	n	x
CC(=O)N1C(=O)N(C)C2C1N(C(C)=O)C(=O)N2C (stereo unspecified)	n	n	n	n	n	n	x
C#CCOCCOCCOCCNc1nc(N2CCN(C(=O)[C@H](CCCCN)n3cc([C@@H](N)C(C)CC)nn3)CC2)nc(N2CCN(C(=O)[C@H](CCCCN)n3cc([C@@H](N)CC(C)C)nn3)CC2)n1 (stereo partly specified)	71.9	n	n	n	68.9	n	111.9
N=c1n(CC(=O)c2ccc([N+](=O)[O-])cc2)c2ccccc2n1Cc1ccc(Cl)cc1	39.7	n	x	n	n	n	118.8
Cc1ccc(CCNC(=O)c2cc(C)nn2-c2ccccc2)cc1	n	n	n	n	n	n	x
O=C(NCCCN1CCCC1=O)c1cc2c(s1)CCCCC2	n	n	n	n	n	n	x
O=C(Nc1ccc([N+](=O)[O-])cc1)C(Cc1ccccc1)N1C(=O)c2cccc3cccc(c23)C1=O (stereo unspecified)	54.3	n	x	n	n	n	93.7
Cc1ccc2sc(N(CCCN(C)C)C(=O)c3nc4ccccc4s3)nc2c1C	216.9	n	n	n	107.0	n	205.1
O=C(CSc1nc2ccsc2c(=O)n1Cc1ccc(C(=O)O)cc1)NCC1CCCO1 (stereo unspecified)	n	n	n	n	n	n	x
Cc1cc(NC(=O)C2CCCC2)n(-c2nc3ccccc3[nH]2)n1	n	n	n	n	n	n	x
O=C(O)CCCC(=O)OCCc1cc2ccccc2c(=O)o1	n	x	n	n	n	n	x
COc1cccc(/C=C2\SC(=S)N(CCCC(=O)Nc3cc(C)on3)C2=O)c1	47.2	n	x	n	35.7	n	66.9
CC(C(=O)NCCN1C(=O)S/C(=C\c2cccnc2)C1=O)N1C(=O)c2ccccc2C1=O (stereo unspecified)	n	n	n	n	n	n	x
NC(=O)CC(NC(=O)Cc1cccc2ccccc12)c1ccc(NC2CCCCC2)c([N+](=O)[O-])c1 (stereo unspecified)	50.8	n	n	n	n	n	55.8

Screening data (PubChem BioAssay)
